Article PMC10751876 (Current research in chemical biology, 2023)

What was measured:
hBRD4 [1] = molecular target: T1, hBRD4 (Homo sapiens, UniProt O60885); experiment: ITC binding to hBRD4
TbBdf2 [2] = molecular target: T2, TbBdf2 (Trypanosoma brucei brucei, UniProt Q38AM1); experiment: ITC binding to TbBdf2; design: species or system T. brucei; settings: 15 °C; n set to 1.0; single experiment, error of the fit
T2 sequence (Q38AM1 9-123): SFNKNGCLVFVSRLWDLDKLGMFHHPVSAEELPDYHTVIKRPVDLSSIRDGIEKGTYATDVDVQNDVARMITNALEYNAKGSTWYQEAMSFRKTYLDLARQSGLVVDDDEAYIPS
How it was run: (§1)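 ITC at 15 °C. His6-tagged bromodomain protein was dialysed against 20 mM HEPES pH 7.5, 150 mM NaCl, 0.5 mM TCEP, 1% DMSO. Typically 2.0 mM protein was injected in 2–3 μL increments into 200 μM ligand in the cell. Baseline-corrected isotherms were fitted. Each titration was run at least twice; reported values come from single experiments with fit error.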

T. brucei parasites = experiment: Percent of live cells by forward and side scatter gating; assay type: cell-based; settings: flow cytometry live gate
How it was run: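 Lister 427 L224 bloodstream parasites were cultured in HMI-9 at 37 °C, 5% CO2 and treated 48 h or 72 h at set concentrations, with DMSO controls. Viability is the percentage of cells falling in a live gate set on forward and side scatter by flow cytometry.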

TbBdf3 [3] = molecular target: T3, TbBdf3 (Trypanosoma brucei brucei, UniProt Q383S2); experiment: SPR binding to TbBdf3; design: species or system T. brucei; settings: for Rmax: TbBdf3, SPR fit, (locked) = as printed
T3 sequence (Q383S2 1-221): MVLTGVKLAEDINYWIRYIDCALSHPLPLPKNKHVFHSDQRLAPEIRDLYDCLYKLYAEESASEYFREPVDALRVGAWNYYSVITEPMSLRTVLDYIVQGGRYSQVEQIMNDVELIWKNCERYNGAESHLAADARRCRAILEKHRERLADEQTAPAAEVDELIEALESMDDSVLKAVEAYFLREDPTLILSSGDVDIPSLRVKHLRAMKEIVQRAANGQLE
How it was run: (§2)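 Purified His6-tagged bromodomain protein was labelled with DBCO-PEG4-NHS ester (3-fold molar excess, 2 h, room temperature), quenched with ethanolamine, and coupled to an azide chip at pH 4.0 (~6000 RU). Run in duplicate, standard error.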

TbBdf3 [4] = molecular target: T3, TbBdf3; experiment: ITC binding to TbBdf3; design: species or system T. brucei
How it was run: as §1

hBRD4 [5] = molecular target: T1, hBRD4; experiment: SPR binding to hBRD4; settings: for Rmax: hBRD4, SPR fit, (locked) = as printed
TbBdf2 [6] = molecular target: T2, TbBdf2; experiment: SPR binding to TbBdf2; design: species or system T. brucei; settings: for Rmax: SPR fit, (locked) = as printed; for Kd: read-out: SPR KD, duplicate, standard error
How it was run: as §2

[7] = system: bloodstream T. brucei parasites; experiment: Growth inhibition of bloodstream parasites; assay type: cell-based; settings: Trypanosoma brucei, 48 h, read-out: GEC50 growth inhibition
How it was run: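 Lister 427 L224 bloodstream parasites were plated at 10,000 cells/ml in HMI-9 across a compound concentration series and grown 48 h at 37 °C, 5% CO2. Cells were then stained with 5 μM Sytox Orange for 15 min at 37 °C and counted by fixed-volume flow cytometry in a live/Sytox-negative gate. Dose-response metrics came from growth-rate-inhibition analysis (GRMetric).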

[8] = system: EP1/GFP reporter parasites; experiment: EP1/GFP reporter flow cytometry in bloodstream parasites; assay type: cell-based, T. brucei; settings: for EP1/GFP mean fluorescence intensity: 3 days
How it was run: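 Bloodstream Lister 427 L224 T. brucei (VSG3/BES7-NeoR, VSG2/BES1-PuroR) carrying an EP1/GFP reporter construct, grown in HMI-9 at 37 °C, 5% CO2. Parasites were treated 2 or 3 days, with DMSO as vehicle control. GFP mean fluorescence intensity was read by flow cytometry. Three biological replicates, SD shown; two-tailed unpaired t-test against DMSO.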

[9] = system: bloodstream T. brucei parasites (procyclin protein); experiment: Procyclin surface protein expression, anti-EP1 flow cytometry; assay type: cell-based; settings: negative control, 3 days
[10] = Solubility at ITC ligand concentration; assay type: physicochemical; settings: at 200 μM, ITC assay

Kd (hBRD4 [1]) [nM]	TbBdf2, ITC KD (TbBdf2 [2])	Kd (TbBdf3 [3]) [µM]	SPR binding to TbBdf3 (TbBdf3 [3])	Rmax (TbBdf3 [3])	Kd (TbBdf3 [4]) [µM]	Kd (hBRD4 [5]) [µM]	Rmax (hBRD4 [5])	Rmax (TbBdf2 [6])	Kd (TbBdf2 [6]) [µM]	solubility [10]	hBRD4, ITC KD (hBRD4 [1]; 15 °C, n set to 1.0, single experiment, error of the fit)	Structure (SMILES)	percentage of live cells compared to DMSO controls (T. brucei parasites)	EC50 [7] [nM]	EP1/GFP mean fluorescence intensity ([8]; 5 μM)	fold change in EP1/GFP mean fluorescence intensity compared to DMSO ([8]; 20 μM) [fold]	procyclin surface expression [9]	EP1/GFP mean fluorescence intensity ([8]; 20 μM)
680 ± 150	No binding	30 ± 21	weak binding	143 ± 51 RU	87 ± 21	0.29 ± 0.17	135 ± 27 RU	85 ± 35 RU	45 ± 31			COc1cc2c(N[C@H](C)c3ccccn3)c(C(=O)NCCCCCCN)cnc2cc1-c1c(C)noc1C [AP-08-188, N-(6-Aminohexyl)-7-(3,5-dimethylisoxazol-4-yl)-6-methoxy-4-((R)-1-(pyridin-2-yl)ethylamino)quinoline-3-carboxamide]	significantly lower	1740 ± 44	highest			
												NCCCCCCNC(=O)c1ccccc1.O=C(O)C(F)(F)F [AP-08-190, N-(6-aminohexyl)benzamide 2,2,2-trifluoroacetate]				1.2	Neither DMSO nor the control compound AP-08-190 increased procyclin surface expression	
		1.43 ± 0.32		36.9 ± 1.9 RU		6.1 ± 3.6	14.2 ± 1.8 RU	27.1 ± 1.2 RU	1.68 ± 0.34	insolubility		COc1cc2c(cc1-c1ccc(C(=O)NCCCCCCCCNC(=O)OC(C)(C)C)cc1)ncc1[nH]c(=O)n([C@H](C)c3ccccn3)c12 [AP-09-008, (R)-tert-Butyl 8-(4-(8-methoxy-2-oxo-1-(1-(pyridin-2-yl)ethyl)-2,3-dihydro-1H-imidazo[4,5-c]quinolin-7-yl)benzamido)octylcarbamate]	significantly lower	1270 ± 46	strong increase			
		56 ± 31		200 (locked) RU	22 ± 11	60 ± 26	200 (locked) RU	200 (locked) RU	44 ± 31		No binding	COCCOCCOCCOC(=O)c1ccc(-c2cc3ncc4[nH]c(=O)n([C@H](C)c5ccccn5)c4c3cc2OC)cc1 [AP-09-191, (R)-2-(2-(2-Methoxyethoxy)ethoxy)ethyl 4-(8-methoxy-2-oxo-1-(1-(pyridin-2-yl)ethyl)-2,3-dihydro-1H-imidazo[4,5-c]quinolin-7-yl)benzoate]						increased mean fluorescence intensity of GFP
